Results reported in ChEMBL document CHEMBL1157465, “Design, synthesis, and biological evaluation of novel 3-aryl-4-(1H-indole-3yl)-1,5-dihydro-2H-pyrrole-2-ones as vascular endothelial growth factor receptor (VEGF-R) inhibitors” (J Med Chem, 2008).

Tests used:
[1] = molecular target: Proto-oncogene tyrosine-protein kinase Src (Homo sapiens, UniProt P12931); test: Inhibition of human recombinant SRC
Outline: (§1)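 Human kinases expressed in Sf9 cells via baculovirus as GST or His fusions and affinity purified. 33PanQinase assay in 60 mM HEPES-NaOH pH 7.5, 3 mM MgCl2, 3 mM MnCl2, 3 µM orthovanadate, 1.2 mM DTT, 1 µM [γ-33P]ATP, 1% DMSO; 30 °C, 80 min. Substrates: poly(Glu,Tyr) 4:1 for ERBB2, IGF1-R and SRC; poly(Ala,Glu,Lys,Tyr) 6:2:5:1 for FLT3. IC50 from 10 concentrations by scintillation counting.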

[2] = molecular target: T1, Serine/threonine-protein kinase PLK4 (Homo sapiens, UniProt O00444); test: Inhibition of human recombinant SAK
T1 sequence (O00444 whole entry): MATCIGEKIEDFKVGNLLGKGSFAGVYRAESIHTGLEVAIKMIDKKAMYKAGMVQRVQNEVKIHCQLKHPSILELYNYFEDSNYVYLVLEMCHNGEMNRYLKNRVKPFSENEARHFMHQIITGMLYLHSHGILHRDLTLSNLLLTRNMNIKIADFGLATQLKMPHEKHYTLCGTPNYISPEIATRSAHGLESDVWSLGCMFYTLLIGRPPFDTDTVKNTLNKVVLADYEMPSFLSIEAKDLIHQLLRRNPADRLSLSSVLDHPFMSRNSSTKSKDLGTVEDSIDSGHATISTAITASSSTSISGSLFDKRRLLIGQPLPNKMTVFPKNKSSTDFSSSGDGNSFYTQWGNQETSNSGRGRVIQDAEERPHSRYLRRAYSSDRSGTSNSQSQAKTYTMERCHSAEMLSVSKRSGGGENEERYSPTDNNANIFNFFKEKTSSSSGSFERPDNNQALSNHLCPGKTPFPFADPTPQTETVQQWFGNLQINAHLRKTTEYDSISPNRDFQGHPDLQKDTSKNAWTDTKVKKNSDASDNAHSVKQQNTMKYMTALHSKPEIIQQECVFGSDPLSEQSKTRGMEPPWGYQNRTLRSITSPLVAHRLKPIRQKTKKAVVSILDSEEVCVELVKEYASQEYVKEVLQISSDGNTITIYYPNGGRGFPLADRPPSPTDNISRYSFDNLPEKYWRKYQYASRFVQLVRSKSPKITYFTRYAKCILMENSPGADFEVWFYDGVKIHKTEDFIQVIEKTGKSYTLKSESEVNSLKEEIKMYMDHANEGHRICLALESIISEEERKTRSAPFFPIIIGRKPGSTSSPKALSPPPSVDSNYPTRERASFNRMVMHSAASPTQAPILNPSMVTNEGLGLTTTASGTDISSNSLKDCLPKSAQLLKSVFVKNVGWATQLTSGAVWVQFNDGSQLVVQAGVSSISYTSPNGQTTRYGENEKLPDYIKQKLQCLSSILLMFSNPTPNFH
Outline: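 Human kinase expressed from cDNA in Sf9 cells (baculovirus) as GST- or His-tagged protein, affinity-purified. 10 compound concentrations, 1% DMSO final, 30 °C for 80 min. Stopped with H₃PO₄, 33P incorporation counted, IC50 derived.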

[3] = molecular target: Focal adhesion kinase 1 (Homo sapiens, UniProt Q05397); test: Inhibition of human recombinant FAK
[4] = molecular target: Vascular endothelial growth factor receptor 3 (Homo sapiens, UniProt P35916); test: Inhibition of human recombinant VEGFR3
Outline: (§2)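 Recombinant human tyrosine kinases (EPHB4, TIE2, VEGF-R2, VEGF-R3), expressed in Sf9 insect cells as GST- or His-fusions, with poly(Glu,Tyr) 4:1 as substrate. Conditions: 1 µM [γ-33P]ATP, pH 7.5 HEPES buffer with Mg/Mn, DTT and vanadate, 30 °C for 80 min, 1% DMSO. Ten concentrations were tested and IC50 came from scintillation counting of incorporated 33P.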

[5] = molecular target: T2, Aurora kinase A (Homo sapiens, UniProt O14965); test: Inhibition of human recombinant Aurora A
T2 sequence (O14965 whole entry): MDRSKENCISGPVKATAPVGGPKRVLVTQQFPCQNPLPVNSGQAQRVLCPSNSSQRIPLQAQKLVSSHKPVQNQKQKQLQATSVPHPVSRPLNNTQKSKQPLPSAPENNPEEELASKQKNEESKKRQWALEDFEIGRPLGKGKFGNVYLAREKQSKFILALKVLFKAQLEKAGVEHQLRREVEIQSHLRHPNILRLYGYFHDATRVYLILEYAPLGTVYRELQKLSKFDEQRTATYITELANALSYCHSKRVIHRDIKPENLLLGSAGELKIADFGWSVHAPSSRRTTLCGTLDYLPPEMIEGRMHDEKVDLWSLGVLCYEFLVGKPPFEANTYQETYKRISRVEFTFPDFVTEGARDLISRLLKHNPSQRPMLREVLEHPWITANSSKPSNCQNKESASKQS
Outline: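 Aurora-A or Aurora-B, human cDNA expressed in Sf9 cells as tagged recombinant protein, phosphorylating Tetra(LRRWSLG). Reactions used 60 mM HEPES pH 7.5, Mg2+/Mn2+ (3 mM each), 1.2 mM DTT, vanadate and 1 µM [γ-33P]ATP, ran 80 min at 30 °C and were stopped with 2% H3PO4.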

[6] = molecular target: Angiopoietin-1 receptor (Homo sapiens, UniProt Q02763); test: Inhibition of human recombinant TIE2; outline: as §2
[7] = molecular target: Vascular endothelial growth factor receptor 2 (Homo sapiens, UniProt P35968); test: Inhibition of human recombinant VEGFR2; outline: as §2
[8] = species: Homo sapiens; test: Antiangiogenic activity in VEGF-induced HLMEC assessed as sprouts per bead at 1.3 uM after 24 hrs by sprouting assay; assay type: functional
Outline: (§3)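 HLMEC seeded on cytodex-3 microcarrier beads and embedded in 3D fibrinogen gel with 20 ng/mL VEGF plus compound at a final 1.3 or 2.6 µM (from 1 mM DMSO stock). Gel polymerised with 0.65 U/mL thrombin and overlaid with MCDB131, 5% FCS, 5% human serum and 200 U/mL Trasylol. Negative control: gel without growth factors. After 24 h, fixed in 1% PFA; sprouts per 50 beads counted microscopically. Triplicates per condition, n = 9 experiments.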

[9] = species: Homo sapiens; test: Antiangiogenic activity in VEGF-induced HLMEC assessed as number of sprouts per bead at 2.6 uM after 24 hrs by sprouting assay; assay type: functional; outline: as §3
[10] = species: Homo sapiens; test: Induction of apoptosis in HDMEC assessed as cleaved caspase 3 at 1.3 uM after 24 hrs; assay type: functional
Outline: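 HDMEC incubated 24 h with compound. Adherent cells and supernatant harvested together, stained with an antibody to cleaved caspase-3, and analysed by FACS as percent apoptotic cells. Three independent repeats.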

[11] = molecular target: T3, Receptor-type tyrosine-protein kinase FLT3 (Homo sapiens, UniProt P36888); test: Inhibition of human recombinant FLT3; outline: as §1
T3 sequence (P36888 whole entry): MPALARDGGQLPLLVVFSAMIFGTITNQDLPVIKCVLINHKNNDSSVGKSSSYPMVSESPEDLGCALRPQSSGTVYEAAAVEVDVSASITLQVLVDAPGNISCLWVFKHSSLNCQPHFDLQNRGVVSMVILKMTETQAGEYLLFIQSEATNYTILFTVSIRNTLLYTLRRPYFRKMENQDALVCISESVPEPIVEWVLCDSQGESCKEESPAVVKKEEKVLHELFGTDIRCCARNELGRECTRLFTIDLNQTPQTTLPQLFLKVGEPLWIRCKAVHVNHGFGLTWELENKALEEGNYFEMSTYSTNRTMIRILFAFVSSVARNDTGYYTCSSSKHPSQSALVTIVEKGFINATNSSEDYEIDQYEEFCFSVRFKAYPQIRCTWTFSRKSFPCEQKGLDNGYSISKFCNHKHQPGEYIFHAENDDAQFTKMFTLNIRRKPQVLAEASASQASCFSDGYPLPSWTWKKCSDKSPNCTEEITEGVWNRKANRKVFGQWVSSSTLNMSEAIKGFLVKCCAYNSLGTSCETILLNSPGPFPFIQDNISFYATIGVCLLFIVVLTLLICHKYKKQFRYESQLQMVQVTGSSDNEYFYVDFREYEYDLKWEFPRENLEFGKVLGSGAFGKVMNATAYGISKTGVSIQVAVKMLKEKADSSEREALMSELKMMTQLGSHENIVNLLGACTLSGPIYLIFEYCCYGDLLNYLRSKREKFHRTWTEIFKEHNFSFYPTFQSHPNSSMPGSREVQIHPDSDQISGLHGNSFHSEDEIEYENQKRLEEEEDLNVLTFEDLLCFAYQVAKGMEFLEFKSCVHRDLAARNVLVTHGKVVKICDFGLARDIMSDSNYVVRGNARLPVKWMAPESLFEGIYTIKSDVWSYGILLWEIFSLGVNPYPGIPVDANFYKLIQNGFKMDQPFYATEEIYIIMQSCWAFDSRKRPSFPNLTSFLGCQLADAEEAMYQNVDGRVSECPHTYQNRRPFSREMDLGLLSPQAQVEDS

Chain of Focal adhesion kinase 1 (Q05397 whole entry): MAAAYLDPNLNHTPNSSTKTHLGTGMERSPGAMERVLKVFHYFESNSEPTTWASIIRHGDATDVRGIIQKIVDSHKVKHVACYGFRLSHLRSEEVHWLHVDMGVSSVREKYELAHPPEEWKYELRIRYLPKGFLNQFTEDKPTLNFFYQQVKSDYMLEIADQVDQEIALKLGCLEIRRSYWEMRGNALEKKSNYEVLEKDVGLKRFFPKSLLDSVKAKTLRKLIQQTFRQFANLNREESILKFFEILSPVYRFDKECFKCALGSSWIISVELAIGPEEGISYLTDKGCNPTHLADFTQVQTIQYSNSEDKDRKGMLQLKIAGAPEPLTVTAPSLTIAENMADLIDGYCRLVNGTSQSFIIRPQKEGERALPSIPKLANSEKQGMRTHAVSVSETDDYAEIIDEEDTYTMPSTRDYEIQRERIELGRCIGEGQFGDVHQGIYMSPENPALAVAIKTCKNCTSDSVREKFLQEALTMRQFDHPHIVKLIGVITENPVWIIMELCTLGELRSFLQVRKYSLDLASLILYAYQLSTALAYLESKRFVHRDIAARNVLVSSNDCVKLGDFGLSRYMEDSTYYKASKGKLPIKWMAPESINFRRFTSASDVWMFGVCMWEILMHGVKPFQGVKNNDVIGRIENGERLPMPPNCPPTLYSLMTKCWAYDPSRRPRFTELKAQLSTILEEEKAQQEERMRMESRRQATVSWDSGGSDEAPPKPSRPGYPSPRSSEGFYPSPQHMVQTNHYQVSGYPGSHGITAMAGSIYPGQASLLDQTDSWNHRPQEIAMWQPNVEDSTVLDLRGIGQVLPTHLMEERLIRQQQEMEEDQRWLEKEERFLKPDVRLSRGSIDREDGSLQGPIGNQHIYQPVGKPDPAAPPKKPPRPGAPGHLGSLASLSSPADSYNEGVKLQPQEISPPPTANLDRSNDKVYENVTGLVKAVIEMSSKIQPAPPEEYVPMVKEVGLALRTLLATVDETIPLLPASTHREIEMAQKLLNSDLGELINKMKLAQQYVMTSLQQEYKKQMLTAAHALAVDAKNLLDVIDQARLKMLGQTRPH
Chain of Angiopoietin-1 receptor (Q02763 whole entry): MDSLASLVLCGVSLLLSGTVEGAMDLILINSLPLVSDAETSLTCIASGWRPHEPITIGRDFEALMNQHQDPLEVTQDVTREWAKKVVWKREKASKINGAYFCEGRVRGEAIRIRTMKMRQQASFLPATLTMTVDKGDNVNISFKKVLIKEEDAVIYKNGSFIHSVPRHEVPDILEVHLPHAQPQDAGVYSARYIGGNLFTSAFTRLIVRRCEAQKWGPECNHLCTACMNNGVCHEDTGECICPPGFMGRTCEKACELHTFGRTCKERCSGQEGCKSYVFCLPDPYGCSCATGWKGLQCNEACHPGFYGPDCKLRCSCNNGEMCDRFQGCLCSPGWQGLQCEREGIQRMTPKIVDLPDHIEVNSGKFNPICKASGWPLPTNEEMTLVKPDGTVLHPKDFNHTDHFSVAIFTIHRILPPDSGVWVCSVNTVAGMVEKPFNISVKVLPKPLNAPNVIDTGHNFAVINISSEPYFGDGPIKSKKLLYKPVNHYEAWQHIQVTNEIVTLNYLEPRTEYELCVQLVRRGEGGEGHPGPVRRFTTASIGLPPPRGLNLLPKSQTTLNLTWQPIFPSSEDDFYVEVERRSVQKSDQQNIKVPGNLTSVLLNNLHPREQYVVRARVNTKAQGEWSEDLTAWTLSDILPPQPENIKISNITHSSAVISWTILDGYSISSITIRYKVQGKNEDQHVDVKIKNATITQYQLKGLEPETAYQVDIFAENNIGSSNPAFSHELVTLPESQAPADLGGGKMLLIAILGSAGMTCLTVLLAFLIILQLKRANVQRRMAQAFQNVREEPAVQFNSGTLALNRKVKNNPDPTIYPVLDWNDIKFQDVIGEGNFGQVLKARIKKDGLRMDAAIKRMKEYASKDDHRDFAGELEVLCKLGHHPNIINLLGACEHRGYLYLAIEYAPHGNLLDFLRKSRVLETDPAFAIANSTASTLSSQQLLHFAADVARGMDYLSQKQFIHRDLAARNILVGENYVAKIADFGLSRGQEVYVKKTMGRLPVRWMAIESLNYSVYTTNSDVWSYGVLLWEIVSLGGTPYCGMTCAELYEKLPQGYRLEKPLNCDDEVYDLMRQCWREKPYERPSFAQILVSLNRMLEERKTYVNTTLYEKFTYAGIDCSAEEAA
Chain of Vascular endothelial growth factor receptor 2 (P35968 whole entry): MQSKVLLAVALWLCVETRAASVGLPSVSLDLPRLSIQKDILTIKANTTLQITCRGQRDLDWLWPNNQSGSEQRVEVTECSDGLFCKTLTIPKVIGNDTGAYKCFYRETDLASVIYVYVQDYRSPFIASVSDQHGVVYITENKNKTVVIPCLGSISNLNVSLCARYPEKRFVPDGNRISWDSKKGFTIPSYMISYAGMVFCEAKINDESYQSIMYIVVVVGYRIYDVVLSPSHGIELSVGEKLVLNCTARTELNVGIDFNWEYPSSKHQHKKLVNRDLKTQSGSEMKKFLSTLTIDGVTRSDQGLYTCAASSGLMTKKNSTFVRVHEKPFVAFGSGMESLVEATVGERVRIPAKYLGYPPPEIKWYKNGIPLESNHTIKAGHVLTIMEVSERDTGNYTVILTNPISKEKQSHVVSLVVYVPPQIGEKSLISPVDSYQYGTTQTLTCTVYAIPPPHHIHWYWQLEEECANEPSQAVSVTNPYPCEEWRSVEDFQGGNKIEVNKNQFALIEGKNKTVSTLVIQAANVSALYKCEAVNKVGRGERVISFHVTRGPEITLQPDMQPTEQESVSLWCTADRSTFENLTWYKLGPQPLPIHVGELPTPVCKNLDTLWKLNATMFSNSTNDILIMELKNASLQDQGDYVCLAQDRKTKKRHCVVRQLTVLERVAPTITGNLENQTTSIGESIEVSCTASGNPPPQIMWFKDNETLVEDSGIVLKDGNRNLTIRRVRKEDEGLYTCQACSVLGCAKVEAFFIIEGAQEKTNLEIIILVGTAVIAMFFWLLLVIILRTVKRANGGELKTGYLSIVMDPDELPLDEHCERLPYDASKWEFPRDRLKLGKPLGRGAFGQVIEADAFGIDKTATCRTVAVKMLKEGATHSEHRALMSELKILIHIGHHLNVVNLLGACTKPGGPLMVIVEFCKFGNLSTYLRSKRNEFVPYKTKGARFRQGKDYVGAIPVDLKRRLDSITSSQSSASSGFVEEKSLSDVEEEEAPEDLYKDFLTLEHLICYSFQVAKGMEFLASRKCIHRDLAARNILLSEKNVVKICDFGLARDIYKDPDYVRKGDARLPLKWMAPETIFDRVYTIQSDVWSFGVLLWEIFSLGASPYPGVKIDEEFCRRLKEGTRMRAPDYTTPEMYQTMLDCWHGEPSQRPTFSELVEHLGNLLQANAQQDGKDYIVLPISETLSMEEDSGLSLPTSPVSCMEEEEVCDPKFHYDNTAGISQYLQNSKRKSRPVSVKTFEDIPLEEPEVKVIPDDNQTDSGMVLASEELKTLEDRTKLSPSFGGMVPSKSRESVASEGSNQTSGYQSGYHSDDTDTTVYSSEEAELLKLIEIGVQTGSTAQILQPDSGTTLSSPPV
Chain of Vascular endothelial growth factor receptor 3 (P35916 whole entry, the tested form may be a part): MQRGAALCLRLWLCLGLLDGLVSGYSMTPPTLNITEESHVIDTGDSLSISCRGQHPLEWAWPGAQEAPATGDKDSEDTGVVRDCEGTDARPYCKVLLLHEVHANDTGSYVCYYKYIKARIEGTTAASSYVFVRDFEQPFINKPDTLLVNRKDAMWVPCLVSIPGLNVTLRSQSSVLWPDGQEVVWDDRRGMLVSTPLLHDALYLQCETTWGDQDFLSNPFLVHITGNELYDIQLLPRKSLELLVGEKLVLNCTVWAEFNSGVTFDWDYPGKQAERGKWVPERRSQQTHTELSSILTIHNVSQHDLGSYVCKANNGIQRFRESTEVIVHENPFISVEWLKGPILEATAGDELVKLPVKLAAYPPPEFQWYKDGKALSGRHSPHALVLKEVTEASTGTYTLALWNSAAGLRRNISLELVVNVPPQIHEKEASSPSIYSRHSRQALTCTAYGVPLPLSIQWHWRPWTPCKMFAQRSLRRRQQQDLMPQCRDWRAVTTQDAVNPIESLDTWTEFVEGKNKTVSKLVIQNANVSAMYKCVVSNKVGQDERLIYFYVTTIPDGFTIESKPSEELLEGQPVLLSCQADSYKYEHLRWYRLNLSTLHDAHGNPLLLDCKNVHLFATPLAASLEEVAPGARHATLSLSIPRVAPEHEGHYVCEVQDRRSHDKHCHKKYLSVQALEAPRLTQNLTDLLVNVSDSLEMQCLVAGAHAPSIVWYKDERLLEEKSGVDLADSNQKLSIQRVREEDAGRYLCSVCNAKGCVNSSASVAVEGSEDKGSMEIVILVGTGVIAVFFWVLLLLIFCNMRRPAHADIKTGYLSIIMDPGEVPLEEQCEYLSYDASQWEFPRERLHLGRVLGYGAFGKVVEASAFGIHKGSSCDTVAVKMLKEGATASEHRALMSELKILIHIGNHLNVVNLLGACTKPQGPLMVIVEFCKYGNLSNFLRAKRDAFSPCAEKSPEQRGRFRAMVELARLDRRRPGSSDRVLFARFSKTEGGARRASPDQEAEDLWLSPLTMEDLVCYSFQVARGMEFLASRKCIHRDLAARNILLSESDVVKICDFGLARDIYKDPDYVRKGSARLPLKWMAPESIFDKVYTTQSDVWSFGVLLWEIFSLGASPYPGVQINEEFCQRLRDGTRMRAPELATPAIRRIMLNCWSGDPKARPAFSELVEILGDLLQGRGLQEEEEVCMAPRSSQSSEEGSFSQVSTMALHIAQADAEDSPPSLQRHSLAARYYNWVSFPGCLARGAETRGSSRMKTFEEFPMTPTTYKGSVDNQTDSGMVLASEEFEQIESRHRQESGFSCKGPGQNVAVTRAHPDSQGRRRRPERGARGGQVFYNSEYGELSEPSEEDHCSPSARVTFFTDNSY

SMILES: CCOCn1cc(C2=C(c3cc(OC)c(OC)c(OC)c3)C(=O)NC2)c2ccccc21
- IC50 [1]: 40 µM
- IC50 [2]: 35 µM
- IC50 [3]: 28 µM
- IC50 [4]: 3.6 µM
- IC50 [5]: 29 µM
- IC50 [6]: 24 µM
- IC50 [7]: 5.3 µM

SMILES: COc1cc(C2=C(c3c[nH]c4ccccc34)C(=O)NC2=O)cc(OC)c1OC [MALEIMIDE]
- inhibition [8]: 81%
- Activity [9]: 0.48
- Activity [10]: 22.4%

SMILES: COCn1cc(C2=C(c3cc(OC)c(OC)c(OC)c3)C(=O)NC2)c2ccccc21
- inhibition [8]: 42%
- IC50 [3]: 35 µM
- IC50 [4]: 3.2 µM
- IC50 [6]: 25 µM
- IC50 [11]: 25 µM
- IC50 [7]: 2.3 µM

SMILES: COc1cc(C2=C(c3cn(COC(C)C)c4ccccc34)CNC2=O)cc(OC)c1OC
- IC50 [1]: 29 µM
- IC50 [2]: 44 µM
- IC50 [3]: 27 µM
- IC50 [4]: 5.3 µM
- IC50 [5]: 33 µM
- IC50 [6]: 11 µM
- IC50 [7]: 5.2 µM
